Consider 15 compounds from ChEMBL document CHEMBL1132904, “'Double-Drugs'--a new class of prodrug form of an HIV protease inhibitor conjugated with a reverse transcriptase inhibitor by a spontaneously cleavable linker” (Bioorg Med Chem Lett, 2000).

One series has as its system MOLT-4. Description: Compound was evaluated for anti-HIV activity against HIV-1Lal inoculated with Molt-4 cells. It is filed as functional, cell-based. Conditions: Homo sapiens. The method, boiled down:
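HIV-1 LAI (100 TCID50) was inoculated together with 4-fold serial dilutions of compound onto Molt-4 cells at 5000 cells/well. Cultures were kept 7 days. Surviving cells were quantified by WST-8 assay, and EC50 was calculated from the ratios of surviving cells.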

Series [1] deals with Human immunodeficiency virus type 1 protease (Human immunodeficiency virus 1, UniProt Q72874). Description: Inhibitory activity against HIV-1 IIIB/CEM-SS protease.
Series [2] can be described thus: Water solubility by RP-HPLC. It is filed as ADME. An outline of the steps: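 Aliquots of compound solutions were injected onto HPLC. Dissolved concentration was determined by comparison of peak area.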
Series [3] deals with Human immunodeficiency virus type 1 protease (Human immunodeficiency virus 1) (UniProt Q72874). Description: Compound was evaluated for the percentage inhibition of HIV protease at 5 uM.
In series [4] the test system is Human immunodeficiency virus 1. Description: Relative potency of compound to that of AZT was determined.
Series [5] has as its target Human immunodeficiency virus type 1 protease (Human immunodeficiency virus 1) (UniProt Q72874). As to the kind of experiment: Inhibitory activity against HIV protease; Active.
A short description of series [6]: Therapeutic index was determined. Conditions: read-out: Therapeutic index.

Molecules are shown by their SMILES. In brackets after ≈: the same amount, converted by molar mass. Activity calls are given as the source filed them. The rule behind the calls is not given here. Some results are limits rather than exact numbers.

One may read the EC50 as the midpoint of the concentration-response curve. A higher EC50 goes with a need for much substance. `Cc1cccc(C)c1OCC(=O)N[C@@H](Cc1ccccc1)[C@H](O)C(=O)N1CSC(C)(C)[C@H]1C(=O)NC(C)(C)C`: the EC50 in the series with MOLT-4 amounted to 92 nM.
Consider `Cc1cccc(C)c1OCC(=O)N[C@@H](Cc1ccccc1)[C@H](OC(=O)CCC(=O)OCC1OC(n2cc(C)c(=O)[nH]c2=O)CC1N=[N+]=[N-])C(=O)N1CSC(C)(C)[C@H]1C(=O)NC(C)(C)C` (stereo partly drawn), for which the response in series [1] was half-maximal at 189 nM (EC50).
A word on the solubility: it is the concentration that dissolves in the medium under given conditions. High values mean a readily soluble substance, low ones a poorly soluble substance. Usually inhibition stands for the share of the control response that was lost under treatment. As to `Cc1cccc(C)c1OCC(=O)N[C@@H](Cc1ccccc1)[C@H](OC(=O)CCCC(=O)NCCC(=O)OCC1OC(n2cc(C)c(=O)[nH]c2=O)CC1N=[N+]=[N-])C(=O)N1CSC(C)(C)[C@H]1C(=O)NC(C)(C)C` (stereo partly drawn), in series [2], the solubility was determined as 235 µg/mL (≈ 237 µM). In addition, in the series with MOLT-4, the midpoint of the response, the EC50, lay at 3.4 nM. Further, the inhibition in series [3] worked out at 12%. The Relative potency in series [4] is 1.8.
With `CC(C)(C)NC(=O)[C@H]1N(C(=O)[C@@H](O)[C@H](Cc2ccccc2)NC(=O)CC(C)(C)C(=O)O)CSC1(C)C`, the result in series [5] was Active.
The same measure, in the same setting: next, `Cc1cccc(C)c1OCC(=O)N[C@@H](Cc1ccccc1)[C@H](OC(=O)CCC(=O)O)C(=O)N1CSC(C)(C)[C@H]1C(=O)NC(C)(C)C`: “Active”; `Cc1cccc(C)c1OCC(=O)N[C@@H](Cc1ccccc1)[C@H](OC(=O)CCCC(=O)O)C(=O)N1CSC(C)(C)[C@H]1C(=O)NC(C)(C)C`: “Active”; `Cc1ccccc1CNC(=O)[C@H]1N(C(=O)[C@@H](O)[C@H](Cc2ccccc2)NC(=O)CC(C)(C)C(=O)O)CSC1(C)C`: “Active”.
In the case of `Cc1ccccc1CNC(=O)[C@H]1N(C(=O)[C@H](O)[C@@H](Cc2ccccc2)NC(=O)CC(C)(C)C(=O)OCC2OC(n3cc(C)c(=O)[nH]c3=O)CC2N=[N+]=[N-])CSC1(C)C` (stereo partly drawn), in series [5], the result was Active.
On the same count and under the same terms, the result for `Cc1cn(C2CC(N=[N+]=[N-])C(COC(=O)C(C)(C)CC(=O)N[C@H](Cc3ccccc3)[C@@H](O)C(=O)N3CSC(C)(C)[C@H]3C(=O)NC(C)(C)C)O2)c(=O)[nH]c1=O` (stereo partly drawn) reads “Active”; that for `Cc1cn(C2CC(N=[N+]=[N-])C(COC(=O)CCN)O2)c(=O)[nH]c1=O` (stereo not drawn), “Active”; that for `Cc1cn(C2CC(N=[N+]=[N-])C(COC(=O)CN)O2)c(=O)[nH]c1=O` (stereo not drawn), “Active”.
Regarding `Cc1cccc(C)c1OCC(=O)N[C@@H](Cc1ccccc1)[C@H](OC(=O)CCC(=O)NCC(=O)OCC1OC(n2cc(C)c(=O)[nH]c2=O)CC1N=[N+]=[N-])C(=O)N1CSC(C)(C)[C@H]1C(=O)NC(C)(C)C` (stereo partly drawn) [KNI-1038], the concentration in solution in series [2] (solubility) was 290 µg/mL (≈ 301 µM). Also, in the series on MOLT-4, a half-maximal response (EC50) required 5.3 nM. Also, the inhibition in series [3] is 37%. Moreover, the Relative potency in series [4] was determined as 1.2.
Turning to `Cc1cccc(C)c1OCC(=O)N[C@@H](Cc1ccccc1)[C@H](OC(=O)CCCC(=O)NCC(=O)OCC1OC(n2cc(C)c(=O)[nH]c2=O)CC1N=[N+]=[N-])C(=O)N1CSC(C)(C)[C@H]1C(=O)NC(C)(C)C` (stereo partly drawn) [KNI-1039], the concentration in solution in series [2] (solubility) came to 371 µg/mL (≈ 380 µM). Further, in the series with MOLT-4, the EC50 was found to be 0.1 nM. Besides, the inhibition in series [3] is 55%. In addition, the selectivity ratio in series [6] was more than 2000. In addition, the Relative potency in series [4] is 62.
Take `Cc1cccc(C)c1OCC(=O)N[C@@H](Cc1ccccc1)[C@H](OC(=O)CCC(=O)NCCC(=O)OCC1OC(n2cc(C)c(=O)[nH]c2=O)CC1N=[N+]=[N-])C(=O)N1CSC(C)(C)[C@H]1C(=O)NC(C)(C)C` (stereo partly drawn) [KNI-1046]: the solubility in series [2] came out at 373 µg/mL (≈ 382 µM). In addition, in the series with MOLT-4, the midpoint of the response, the EC50, lay at 1 nM. Besides, the inhibition in series [3] turned out to be 7%. The Relative potency in series [4] worked out at 6.2.
`Cc1cn([C@H]2C[C@H](N=[N+]=[N-])[C@@H](CO)O2)c(=O)[nH]c1=O` [ZIDOVUDINE] displayed a concentration for a half-maximal effect (EC50) with MOLT-4 of 6.2 nM.
